This passage reports inhibition, Activity and IC50 results from ChEMBL document CHEMBL3856209, “Novel pyrazolopyridine derivatives as potential angiogenesis inhibitors: Synthesis, biological evaluation and transcriptome-based mechanistic analysis” (Eur J Med Chem, 2016).

SMILES strings stand for the structures. The source made the active and inactive calls. No cut-off for these calls is given here.

Data set [1] addresses Vascular endothelial growth factor receptor 2 (Homo sapiens) (UniProt P35968). Description: Inhibition of VEGF-165-induced VEGFR2 autophosphorylation at Tyr1175 in serum-starved HUVEC at 2 uM preincubated for 2 hrs followed by VEGF-165 induction measured after 5 mins by Western blot analysis. The format is cell-based. A digest of the protocol: (§1)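 Serum-starved HUVEC were given 2 µM compound or vehicle for 2 h, then VEGF-165 (50 ng/mL) or PBS for 5 min. Lysates with equal protein were run on SDS-PAGE and immunoblotted for phospho-VEGFR2 (Tyr951, 996, 1056, 1175), p-AKT Ser473, p-ERK1/2 and the total proteins. Detection was by ECL with densitometry. Phospho signals were normalized to total protein, n = 3.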

The test system of data set [2] is HUVEC (Homo sapiens). In words: Antiproliferative activity against human HUVEC cells assessed as decrease in VEGF-165-induced cell growth at 0.5 to 2 uM after 24 to 48 hrs by CyQUANT cell proliferation assay.
Data set [3] in a line: Antiproliferative activity against human EAhy926 cells assessed as decrease in cell viability after 24 to 48 hrs in presence of 2.5% fetal bovine serum by MTT assay. The format is functional, cell-based. The note with it: EA.hy 926. The gist of the method:
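EA.hy926 in DMEM with 2.5% FBS exposed 48 h to serial 1:2 compound dilutions spanning 0.125–50 μM. Viable cells measured by MTT (0.5 mg/mL, 4 h, A595/630 nm). IC50 (mean ± SEM) fitted by non-linear regression from eight or more points.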

Data set [4] relates to HUVEC. In words: Inhibition of VEGF-165-induced HUVEC chemotactic migration at 0.2 to 2 uM after 6 hrs by transwell assay. The format is functional, cell-based. Conditions: Homo sapiens. A digest of the protocol:
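Serum-starved HUVEC were pre-treated overnight with compound or vehicle in 5% FBS medium. Cells were then seeded at 6×10^4 per upper Transwell chamber (8 µm pores) and migrated for 6 h toward VEGF-165 (50 ng/mL) or starvation medium. Migrated cells were ethanol-fixed, stained with H&E and counted in five fields per well. Results are % of control from at least two independent experiments.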

The subject of the next data set is Lewis lung carcinoma. Description: Antiangiogenic activity in mouse LLC cells allografted in C57BL/6 mouse assessed as decrease of microvessel density in tumor at 0.2 mg/kg, ip administered thrice a week for 2 weeks starting 24 hrs before tumor implantation measured post last dose by IHC analysis. It is filed as functional, organism-based. The gist of the method:
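Male 6–8 week C57BL/6 mice (groups of 5–6) inoculated sc in the right flank with 5×10^5 LLC cells. Compound (0.2 mg/kg) or DMSO vehicle given ip thrice weekly for 2 weeks, starting 24 h before implantation. Tumors measured by caliper every other day. At end-point, anti-CD31 IHC (1:100) of tumor sections, with immunoreactive cells counted in six high-power fields.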

In data set [5] the test system is HUVEC. Description: Antiangiogenic activity in HUVEC assessed as inhibition of VEGF-165-induced tube formation at 0.2 to 2 uM after 24 hrs by matrigel assay. It is filed as functional, cell-based. The note with it: Homo sapiens. The gist of the method:
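HUVEC seeded at 2×10^4 cells/well on growth factor-reduced Matrigel after pre-starvation, then given compound or vehicle (up to 0.1% v/v DMSO), with or without VEGF-165, for 24 h. Fixed in ice-cold ethanol and stained with haematoxylin-eosin. Tube-like structures counted in at least 5 fields/well and expressed as % of vehicle control; replicates from two independent experiments.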

The target of data set [6] is Vascular endothelial growth factor receptor 2 (Homo sapiens) (UniProt P35968). Description: Inhibition of VEGF-165-induced VEGFR2 autophosphorylation in serum-starved HUVEC assessed as decrease in AKT phosphorylation at 2 uM preincubated for 2 hrs followed by VEGF-165 induction measured after 5 mins by Western blot analysis. It is filed as cell-based. The gist of the method: as §1
For orientation: In western blotting, separated proteins are transferred to a membrane and probed.

For data set [7], the system named is Mus musculus. In words: Toxicity in C57BL/6 mouse allografted with mouse LLC cells assessed as effect on vital organs at 0.05 to 0.2 mg/kg, ip administered thrice a week for 2 weeks starting 24 hrs before tumor implantation by haematoxylin-eosin staining-based microscopic analysis. The note with it: in vivo. It is filed as organism-based. The gist of the method:
(§2)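 Male C57BL/6 mice, 6–8 weeks old, in groups of 5–6, received 5×10^5 LLC cells sc in the right flank. Compound (0.05–0.2 mg/kg) or DMSO vehicle was given ip thrice weekly for 2 weeks, starting 24 h before implantation. Mice were weighed and examined clinically every other day. At end-point, kidney, lung, spleen, liver and heart sections were H&E-stained and examined microscopically.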

For data set [8], the system named is HUVEC. Description: Antimigratory activity in HUVEC at 0.2 to 2 uM after 6 hrs in presence of 5% fetal bovine serum by transwell assay. The format is functional, cell-based. Conditions: Homo sapiens. A digest of the protocol: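 Serum-starved confluent HUVEC pre-treated overnight with compound or vehicle in 5% FBS medium. Then placed in the upper chamber of 8 µm-pore Transwells (6×10^4 cells/well) and allowed to migrate 6 h toward 5% FBS or starvation medium. Migrated cells fixed, H&E stained, and counted in five fields/well; expressed as % of control; replicates from two independent experiments.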

Data set [9] has as its target Vascular endothelial growth factor receptor 2 (Homo sapiens) (UniProt P35968). In words: Inhibition of VEGF-165-induced VEGFR2 autophosphorylation in serum-starved HUVEC assessed as decrease in ERK1/2 phosphorylation at 2 uM preincubated for 2 hrs followed by VEGF-165 induction measured after 5 mins by Western blot analysis. The format is cell-based. A digest of the protocol:
as §1

A further data set relates to EA.hy 926. Description: Antiproliferative activity against human EAhy926 cells assessed as decrease in cell viability at 0.2 to 2 uM after 24 to 48 hrs in presence of 2.5% fetal bovine serum by MTT assay. The format is functional, cell-based. A digest of the protocol:
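EA.hy926 seeded at 4×10^3/well, adhered 24 h, and starved 4 h in 0.25% BSA medium. Then treated with compound or 0.1% v/v DMSO in medium with 2.5% FBS for 48 h. MTT 0.5 mg/mL for 4 h, A595 with 630 nm correction, cell number from a standard curve. Expressed as % of DMSO control; replicates from two independent experiments.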
In general terms: Tetrazolium assays rely on reduction of a dye to a coloured formazan, in cell work by metabolically active cells.

Data set [10] concerns HUVEC. In words: Inhibition of total protein tyrosine kinase activity in serum-starved HUVEC at 1 to 4 uM after 2 hrs. The format is cell-based. Conditions: Homo sapiens.
The test system of data set [11] is Mus musculus. In words: Toxicity in C57BL/6 mouse allografted with mouse LLC cells at 0.05 to 0.2 mg/kg, ip administered thrice a week for 2 weeks starting 24 hrs before tumor implantation by clinical test. The format is organism-based. The note with it: in vivo. A digest of the protocol: as §2
In data set [12] the test system is HUVEC (Homo sapiens). In words: Antiproliferative activity against human HUVEC cells assessed as decrease in VEGF-165-induced cell growth at 0.5 to 2 uM after 24 to 48 hrs by MTT assay.

Sequence of Vascular endothelial growth factor receptor 2 (Homo sapiens) (P35968 whole entry): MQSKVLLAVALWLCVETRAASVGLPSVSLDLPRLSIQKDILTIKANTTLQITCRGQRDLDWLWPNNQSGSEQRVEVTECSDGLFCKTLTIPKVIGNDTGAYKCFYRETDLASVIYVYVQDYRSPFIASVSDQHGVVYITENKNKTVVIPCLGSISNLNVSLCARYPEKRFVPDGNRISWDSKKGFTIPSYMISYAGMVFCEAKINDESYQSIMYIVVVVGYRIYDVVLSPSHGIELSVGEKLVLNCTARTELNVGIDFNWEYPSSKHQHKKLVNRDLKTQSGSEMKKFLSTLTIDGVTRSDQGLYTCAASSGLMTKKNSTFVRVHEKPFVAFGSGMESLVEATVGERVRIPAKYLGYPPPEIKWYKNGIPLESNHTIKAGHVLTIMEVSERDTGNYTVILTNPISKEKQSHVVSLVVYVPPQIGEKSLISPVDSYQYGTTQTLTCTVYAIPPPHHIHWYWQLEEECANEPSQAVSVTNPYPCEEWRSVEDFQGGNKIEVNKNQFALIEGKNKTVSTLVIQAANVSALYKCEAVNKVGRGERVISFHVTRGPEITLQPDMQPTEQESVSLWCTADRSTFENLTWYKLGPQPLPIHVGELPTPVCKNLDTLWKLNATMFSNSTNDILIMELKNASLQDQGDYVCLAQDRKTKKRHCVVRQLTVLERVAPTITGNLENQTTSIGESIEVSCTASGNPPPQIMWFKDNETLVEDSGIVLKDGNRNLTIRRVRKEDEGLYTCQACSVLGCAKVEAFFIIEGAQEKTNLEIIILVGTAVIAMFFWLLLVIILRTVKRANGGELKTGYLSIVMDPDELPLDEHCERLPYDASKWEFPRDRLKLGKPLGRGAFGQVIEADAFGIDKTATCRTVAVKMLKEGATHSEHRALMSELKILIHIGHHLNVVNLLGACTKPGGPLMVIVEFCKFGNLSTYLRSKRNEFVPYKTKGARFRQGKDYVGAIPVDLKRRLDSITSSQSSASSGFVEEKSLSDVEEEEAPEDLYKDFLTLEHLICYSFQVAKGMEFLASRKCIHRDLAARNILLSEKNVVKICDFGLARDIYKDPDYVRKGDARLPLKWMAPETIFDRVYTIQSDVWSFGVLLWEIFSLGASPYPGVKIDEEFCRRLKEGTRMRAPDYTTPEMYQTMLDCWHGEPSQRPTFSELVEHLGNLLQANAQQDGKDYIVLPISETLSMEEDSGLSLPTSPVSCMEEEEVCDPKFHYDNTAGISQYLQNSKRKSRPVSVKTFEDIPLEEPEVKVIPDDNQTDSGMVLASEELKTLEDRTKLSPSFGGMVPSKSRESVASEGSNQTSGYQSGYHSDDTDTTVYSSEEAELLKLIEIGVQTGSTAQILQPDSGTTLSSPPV

Take `COc1ccc(Cn2nc(-c3ccccc3)c3cc(Nc4ccccc4)nc(N4CCNCC4)c32)cc1`: the inhibition entry (in data set [1]; in the data set with HUVEC [4]; in the data set on HUVEC [5]; in [6]; in [9]; in the data set with HUVEC [10]) was “Active” each time. Moreover, the result with HUVEC (Homo sapiens) [2], in the data set with Lewis lung carcinoma, in the data set on HUVEC [8], with EA.hy 926 and in the data set with HUVEC (Homo sapiens) [12] was Active. In addition, the IC50 (commonly the concentration needed to halve the response being measured) in data set [3] is 14.1 µM. For the same molecule, the Activity result in the data set with Mus musculus [7] and with Mus musculus [11] was “Non-Toxic” throughout.
